What all share (assay type): functional, cell-based
Assay [1] deals with T1, Peroxisome proliferator-activated receptor gamma (Homo sapiens, UniProt P37231).
T1 sequence (P37231 whole entry): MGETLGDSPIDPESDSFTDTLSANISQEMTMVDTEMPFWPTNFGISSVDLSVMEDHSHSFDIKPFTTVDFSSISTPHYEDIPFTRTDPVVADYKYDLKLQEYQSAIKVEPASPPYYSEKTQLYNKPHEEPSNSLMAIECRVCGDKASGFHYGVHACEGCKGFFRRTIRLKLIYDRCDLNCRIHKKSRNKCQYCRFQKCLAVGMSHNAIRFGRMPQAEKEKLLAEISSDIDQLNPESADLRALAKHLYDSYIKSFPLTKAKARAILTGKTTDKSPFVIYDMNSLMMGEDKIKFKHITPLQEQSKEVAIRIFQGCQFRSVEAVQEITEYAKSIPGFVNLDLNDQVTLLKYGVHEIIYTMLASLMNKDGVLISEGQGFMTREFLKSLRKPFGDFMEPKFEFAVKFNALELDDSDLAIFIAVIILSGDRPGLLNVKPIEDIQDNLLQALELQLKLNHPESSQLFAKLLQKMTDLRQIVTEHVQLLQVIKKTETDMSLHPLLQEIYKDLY
Description: Agonist activity at PPARgamma expressed in HEK293 after 8 hrs by luciferase reporter gene assay. In short, it runs like this: (§1)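 HEK293 cells grown in DMEM with 5% FBS at 37 °C in 5% CO2 were calcium-phosphate co-transfected with CMX-GAL4N-hPPAR LBD (subtype-specific), TK-MH100x4-LUC reporter and CMX β-galactosidase for normalization. Compounds were added 8 h post-transfection. Luciferase was read by luminometer and β-galactosidase by plate reader. Values are normalized averages; triplicate, repeated at least twice.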
Background: Reporter assays use an easily measured gene product as a stand-in for the process of interest.

The target of assay [2] is T2, Peroxisome proliferator-activated receptor alpha (Homo sapiens, UniProt Q07869).
T2 sequence (Q07869 whole entry): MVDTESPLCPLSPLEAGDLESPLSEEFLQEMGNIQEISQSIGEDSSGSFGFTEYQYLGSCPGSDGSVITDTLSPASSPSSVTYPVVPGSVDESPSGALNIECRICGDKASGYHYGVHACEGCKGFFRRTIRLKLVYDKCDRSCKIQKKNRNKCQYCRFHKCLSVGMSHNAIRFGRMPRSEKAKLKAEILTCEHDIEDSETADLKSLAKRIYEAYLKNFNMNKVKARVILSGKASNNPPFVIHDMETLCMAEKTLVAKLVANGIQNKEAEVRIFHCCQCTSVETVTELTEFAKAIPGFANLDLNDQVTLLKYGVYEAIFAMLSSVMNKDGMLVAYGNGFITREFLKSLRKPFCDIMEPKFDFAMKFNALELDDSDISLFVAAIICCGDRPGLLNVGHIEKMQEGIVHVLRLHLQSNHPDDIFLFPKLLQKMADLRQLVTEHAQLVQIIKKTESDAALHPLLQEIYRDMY
In words: Agonist activity at human PPARalpha expressed in HEK293 after 8 hrs by luciferase reporter gene assay. In short, it runs like this:
as §1

For assay [3], the target named is T3, Peroxisome proliferator-activated receptor alpha (Homo sapiens) (UniProt Q07869).
T3 sequence (whole entry): T2 sequence (Q07869 whole entry)
In words: Agonist activity at human PPARalpha expressed in HEK293 after 8 hrs by luciferase reporter gene assay relative to fenofibric acid. Summed up: (§2)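 GAL4N-hPPAR LBD chimera with TK-MH100x4-LUC reporter in calcium-phosphate-transfected HEK293 (DMEM, 5% FBS), compounds added 8 h post-transfection. Luciferase was normalized to β-galactosidase. Percent efficacy (Emax) was taken at the maximal stimulatory response relative to 10 µM fenofibric acid (PPARα), 100 nM GW501516 (PPARδ) or 10 µM ciglitazone (PPARγ). Triplicate, at least twice.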

Assay [4] addresses T4, Peroxisome proliferator-activated receptor gamma (Homo sapiens) (UniProt P37231).
T4 sequence (whole entry): T1 sequence (P37231 whole entry)
Description: Agonist activity at PPARgamma expressed in HEK293 after 8 hrs by luciferase reporter gene assay relative to ciglitazone. In short, it runs like this: as §2

Assay [5] has as its target T5, Peroxisome proliferator-activated receptor delta (Homo sapiens) (UniProt Q03181).
T5 sequence (whole entry): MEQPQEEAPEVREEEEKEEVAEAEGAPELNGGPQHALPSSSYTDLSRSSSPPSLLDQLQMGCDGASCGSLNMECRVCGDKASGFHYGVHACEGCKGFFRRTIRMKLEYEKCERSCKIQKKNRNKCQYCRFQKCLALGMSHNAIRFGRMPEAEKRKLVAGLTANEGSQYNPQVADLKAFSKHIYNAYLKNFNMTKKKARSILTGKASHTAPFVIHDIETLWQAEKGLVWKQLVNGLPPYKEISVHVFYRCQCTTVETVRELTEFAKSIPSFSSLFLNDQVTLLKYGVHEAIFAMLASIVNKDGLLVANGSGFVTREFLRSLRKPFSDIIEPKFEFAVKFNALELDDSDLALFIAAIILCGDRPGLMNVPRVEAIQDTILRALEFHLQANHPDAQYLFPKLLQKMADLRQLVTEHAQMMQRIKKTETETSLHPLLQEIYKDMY
Description: Agonist activity at human PPARdelta expressed in HEK293 after 8 hrs by luciferase reporter gene assay relative to GW501516. Summed up:
as §2

Assay [6] concerns the target T6, Bile acid receptor (Homo sapiens) (UniProt Q96RI1).
T6 sequence (whole entry): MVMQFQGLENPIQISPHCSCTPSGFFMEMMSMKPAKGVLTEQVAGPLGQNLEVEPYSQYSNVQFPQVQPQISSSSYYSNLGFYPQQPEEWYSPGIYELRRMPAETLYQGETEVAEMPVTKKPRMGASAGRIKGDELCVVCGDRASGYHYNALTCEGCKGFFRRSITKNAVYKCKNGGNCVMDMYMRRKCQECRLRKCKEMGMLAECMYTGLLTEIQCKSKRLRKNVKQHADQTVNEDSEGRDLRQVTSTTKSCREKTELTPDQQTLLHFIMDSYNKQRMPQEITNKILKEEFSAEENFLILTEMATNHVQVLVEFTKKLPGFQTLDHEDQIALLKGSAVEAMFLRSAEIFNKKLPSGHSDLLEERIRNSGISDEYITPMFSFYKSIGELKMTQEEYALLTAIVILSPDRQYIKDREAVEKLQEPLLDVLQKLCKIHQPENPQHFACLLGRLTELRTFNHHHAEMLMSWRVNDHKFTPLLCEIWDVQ
Description: Agonist activity at FXR transfected in HEK293 cells by luciferase reporter gene assay.

For assay [7], the target named is T6, Bile acid receptor (Homo sapiens). In words: Antagonist activity at FXR transfected in HEK293 cells by luciferase reporter gene assay.
Assay [8] concerns the target T7, Peroxisome proliferator-activated receptor delta (Homo sapiens, UniProt Q03181).
T7 sequence (Q03181 whole entry): T5 sequence (whole entry)
In words: Agonist activity at PPARdelta expressed in HEK293 after 8 hrs by luciferase reporter gene assay. Summed up: as §1

Structures are written as SMILES. Active and inactive are the calls of the source. The calls are words filed in the database; no cut-off is given here.

As usually defined, the EC50 is the concentration at which the effect is half-maximal. Low readings indicate higher potency in that assay, high ones lower potency in that assay. As to `CC[C@H](Cc1ccc(CCc2ccc(N3C(=O)c4ccccc4C3=O)cc2OC)cc1)C(=O)O`, the values for the EC50 in assay [1] and in assay [2] were 12 µM and 4.5 µM, respectively. Also, the Emax in assay [3] came out at 103%; in assay [4], 40%; in assay [5] it was 8%.

In assay [2], `O=C(O)c1ccc(CCc2ccc(N3C(=O)c4ccccc4C3=O)cc2)cc1` showed an EC50 of 33 µM. Also, the Emax worked out at 14% in assay [3], 2% in assay [4] and 0% in assay [5].

For `CCCCOc1cc(N2C(=O)c3ccccc3C2=O)ccc1CCc1ccc(CC(CC)C(=O)O)cc1` (centres undefined), the result in assay [6] and in assay [7] was inactive. Moreover, the concentration giving a half-maximal response (EC50) was 7.9 µM in assay [1], 1.8 µM in assay [2] and 3.2 µM in assay [8]. Further, the Emax in assay [3] was determined as 63%; in assay [4] it was 36%; in assay [5] it was 32%.

Regarding `CCCOc1cc(N2C(=O)c3ccccc3C2=O)ccc1CCc1ccc(C[C@@H](CC)C(=O)O)cc1`, a half-maximal response in assay [2] (EC50) required 2.5 µM. Besides, the Emax in assay [3] came out at 70%; in assay [4], 7%; in assay [5], 8%.

As to `O=C(O)CCCCCCc1ccc(CCc2ccc(N3C(=O)c4ccccc4C3=O)cc2)cc1`, the Emax amounted to 8% in assay [3], 5% in assay [4] and 4% in assay [5].

Take `CC[C@@H](Cc1ccc(CCc2ccc(N3C(=O)c4ccccc4C3=O)cc2OC)cc1)C(=O)O`: the EC50 is 7.1 µM in assay [1], 8.9 µM in assay [2] and 7.3 µM in assay [8]. For the same molecule, the values for the Emax in assay [3], in assay [4] and in assay [5] were 66%, 102% and 41%, respectively.

As for `CCOc1cc(N2C(=O)c3ccccc3C2=O)ccc1CCc1ccc(CC(CC)C(=O)O)cc1` (racemic), the result in assay [6] and in assay [7] was inactive. Besides, the results for the EC50 in assay [1], in assay [2] and in assay [8] were 9.3 µM, 1.4 µM and 4.8 µM, respectively. The Emax turned out to be 102% in assay [3], 49% in assay [4] and 33% in assay [5].

As to `CCCOc1cc(N2C(=O)c3ccccc3C2=O)ccc1CCc1ccc(CC(CC)C(=O)O)cc1` (racemic), the outcome in assay [6] and in assay [7] was inactive. In addition, the EC50 in assay [1] is 6.9 µM; in assay [2] it was 1.7 µM; in assay [8], 2.9 µM. Also, the Emax in assay [3] stood at 70%; in assay [4] it was 26%; in assay [5], 40%.

As to `O=C(O)CCCCc1ccc(CCc2ccc(N3C(=O)c4ccccc4C3=O)cc2)cc1`, the Emax was 4% in assay [3], 7% in assay [4] and 4% in assay [5].

Take `CCCOc1cc(N2C(=O)c3ccccc3C2=O)ccc1CCc1ccc(C[C@H](CC)C(=O)O)cc1`: the results for the EC50 in assay [1], in assay [2] and in assay [8] were 5.2 µM, 1.7 µM and 1.8 µM, respectively. In addition, the Emax in assay [3] turned out to be 87%; in assay [4], 36%; in assay [5] it was 54%.

Take `CCC(Cc1ccc(CCc2ccc(N3C(=O)c4ccccc4C3=O)cc2)cc1)C(=O)O` (centres undefined): the result in assay [6] and in assay [7] was inactive. Besides, the EC50 worked out at 11 µM in assay [1], 6.6 µM in assay [2] and 14 µM in assay [8]. Also, the Emax in assay [3] came out at 72%; in assay [4] it was 42%; in assay [5] it was 22%.

For the molecule `CCC(Cc1ccc(CCc2ccc(N3C(=O)c4ccccc4C3=O)cc2OC)cc1)C(=O)O` (racemic), the result in assay [6] and in assay [7] was inactive. Further, the EC50 in assay [1] is 8.5 µM; in assay [2], 3.4 µM; in assay [8], 11 µM. The Emax in assay [3] was 73%; in assay [4], 78%; in assay [5], 24%.

In the case of `CCC(Cc1ccc(CCc2ccc(N3C(=O)c4ccccc4C3=O)cc2O)cc1)C(=O)O` (centres undefined), the concentration for a half-maximal effect (EC50) in assay [1] amounted to 17 µM; in assay [2] it was 14 µM; in assay [8], 25 µM. For the same molecule, the Emax stood at 20% in assay [3], 21% in assay [4] and 7% in assay [5].

For the molecule `CCOc1cc(N2C(=O)c3ccccc3C2=O)ccc1CCc1ccc(C[C@H](CC)C(=O)O)cc1`, the EC50 came to 3.2 µM in assay [1], 1.7 µM in assay [2] and 1.9 µM in assay [8]. Further, the figures for the Emax in assay [3], in assay [4] and in assay [5] were 69%, 62% and 29%, respectively.

For the molecule `CCOc1cc(N2C(=O)c3ccccc3C2=O)ccc1CCc1ccc(C[C@@H](CC)C(=O)O)cc1`, the EC50 was determined as 6.9 µM in assay [1], 1.1 µM in assay [2] and 9.7 µM in assay [8]. In addition, the Emax in assay [3] was 126%; in assay [4], 23%; in assay [5] it was 12%.

As for `O=C(O)CCCCCOc1ccc(CCc2ccc(N3C(=O)c4ccccc4C3=O)cc2)cc1`, the result in assay [6] and in assay [7] was inactive. Further, the figures for the Emax in assay [3], in assay [4] and in assay [5] were 0%, 6% and 0%, respectively.

The record behind these values is ChEMBL document CHEMBL1811873, “Peroxisome proliferator-activated receptor agonists with phenethylphenylphthalimide skeleton derived from thalidomide-related liver X receptor antagonists: relationship between absolute configuration and subtype selectivity” (Bioorg Med Chem, 2011).
